Experimental data as given in PubChem BioAssay.
Calls of active or inactive are those of the source.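 The calls were made as follows, unless noted: active = inhibition at or above 50% relative to wild type and mutant plate controls; inactive = inhibition below 50%.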

What was measured:
[1] = inhibitors of TNFa-induced NFkB p65 translocation, primary screen, imaging, HUVEC, MLSMR starter and 10KST1 sets (AID 438;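 active = inhibition above 20% together with a positive visual image hit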;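 also: compound added about 3h40 before a 20 min TNFalpha stimulation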;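 as to inhibition: signal is the nuclear over cytoplasmic p65 intensity ratio per well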); conditions: HUVEC TNFa-induced p65 nuclear translocation; cell count: measured here: nuclei count (cytotoxicity indicator), at 2.08 µM; inhibition: at 2 µM, stronger effect = higher value, 0% TNFa-plus-vehicle, 100% no-TNFa wells
[2] = endothelial E-selectin expression blockers – imaging, HUVEC, immunofluorescence, MLSMR starter and 10KST1 sets, primary screen (AID 487;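 active = visually confirmed hit in the image check and inhibition above 20%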;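 as to inhibition: signal is fraction of cell area covered by stained E-selectin grains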;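 as to nuclei count: 100% = median nuclei count of all wells on the same plate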); conditions: HUVEC TNFalpha-induced E-selectin immunofluorescence imaging, at 2 µM; inhibition: stronger effect = higher value; nuclei count: measured here: cell number, toxicity
[3] = Primary imaging screen for DUSP6 inhibitors that restore phospho-Erk in transfected HeLa cells, chemical complementation (AID 609;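 active = compounds giving at least 50% inhibition in the cell-based MKP-3 phosphatase rescue imaging test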;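 as to inhibition: phospho-Erk level distribution per well compared with pooled transfected vehicle control wells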); conditions: HeLa MKP-3 transfected, phospho-Erk imaging KS statistic, at 10 µM, cells stimulated with TPA for 15 min
[4] = biological target: Dual specificity protein phosphatase 6 (Homo sapiens) (UniProt Q16828); assay: as above; conditions: HeLa MKP-3 transfected, phospho-Erk imaging KS statistic; at 10 µM; stronger effect = higher value; cells stimulated with TPA for 15 min
Dual specificity protein phosphatase 6 (Homo sapiens), sequence (Q16828 whole entry, looked up): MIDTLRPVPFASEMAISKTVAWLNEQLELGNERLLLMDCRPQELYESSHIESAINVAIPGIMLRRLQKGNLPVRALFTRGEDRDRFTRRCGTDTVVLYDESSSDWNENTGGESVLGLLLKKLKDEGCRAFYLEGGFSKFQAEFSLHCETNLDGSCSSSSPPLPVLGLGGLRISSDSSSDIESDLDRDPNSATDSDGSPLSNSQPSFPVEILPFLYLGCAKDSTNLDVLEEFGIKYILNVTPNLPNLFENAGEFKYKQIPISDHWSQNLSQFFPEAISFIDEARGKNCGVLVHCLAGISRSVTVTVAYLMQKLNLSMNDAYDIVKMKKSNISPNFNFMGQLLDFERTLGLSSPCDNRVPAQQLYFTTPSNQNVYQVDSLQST

[5] = biological target: Voltage-gated potassium channel subunit beta-2 (Rattus norvegicus) (UniProt P62483); assay: inhibitors of rat Kvbeta2 reductase activity – biochemical, NADPH fluorescence, primary screen (AID 622;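 active = fluorescence slope higher than the sample average by over 3 SD, cut at about -0.22 in these data, passing the limit was not always enough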;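 also: slope of raw intensity against log time taken from 70 to 1610 s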); conditions: recombinant KvBeta, 4-cyanobenzaldehyde reduction, at 10 µM, stronger effect = higher value
Voltage-gated potassium channel subunit beta-2 (Rattus norvegicus), sequence (P62483 whole entry, looked up): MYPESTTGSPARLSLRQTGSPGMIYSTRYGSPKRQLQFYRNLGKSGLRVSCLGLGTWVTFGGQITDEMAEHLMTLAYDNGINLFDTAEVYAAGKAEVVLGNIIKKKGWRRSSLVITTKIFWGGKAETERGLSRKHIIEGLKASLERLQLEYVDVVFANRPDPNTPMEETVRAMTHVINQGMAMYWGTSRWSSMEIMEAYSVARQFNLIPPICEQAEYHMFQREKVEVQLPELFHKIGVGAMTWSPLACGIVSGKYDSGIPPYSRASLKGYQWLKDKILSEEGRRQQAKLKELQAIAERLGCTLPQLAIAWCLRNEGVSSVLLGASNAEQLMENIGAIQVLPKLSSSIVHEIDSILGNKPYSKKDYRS

[6] = biological target: Voltage-gated potassium channel subunit beta-2 (Rattus norvegicus) (UniProt P62483); assay: enhancers of rat Kvbeta2 NADPH turnover – biochemical, NADPH fluorescence, primary screen (AID 623;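 active = NADPH fluorescence slope more negative than the mean of all samples by about 3 SD, 99.7% confidence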;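 also: fluorescence intensity change per second fitted from 20 to 320 s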); conditions: Recombinant KvBeta, NADPH fluorescence decrease slope, 10 min; at 10 µM; stronger effect = lower value
[7] = biological target: Muscarinic acetylcholine receptor M4 (Homo sapiens) (UniProt P08173); assay: M4-linked GIRK flux change, two-sided – cell-based, HEK293 M4/GIRK, thallium flux, BTC-AM, M4 allosteric agonist project, primary screen (AID 625;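 active = fluorescence slope after compound addition differing from the mean of all tested samples at 99.7% confidence, mostly higher but some lower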;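 also: thallium influx through GIRK channels coupled to M4 in HEK293 cells with BTC-AM dye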); conditions: at 10 µM, actives lie on both sides
Muscarinic acetylcholine receptor M4 (Homo sapiens), sequence (P08173 whole entry, looked up): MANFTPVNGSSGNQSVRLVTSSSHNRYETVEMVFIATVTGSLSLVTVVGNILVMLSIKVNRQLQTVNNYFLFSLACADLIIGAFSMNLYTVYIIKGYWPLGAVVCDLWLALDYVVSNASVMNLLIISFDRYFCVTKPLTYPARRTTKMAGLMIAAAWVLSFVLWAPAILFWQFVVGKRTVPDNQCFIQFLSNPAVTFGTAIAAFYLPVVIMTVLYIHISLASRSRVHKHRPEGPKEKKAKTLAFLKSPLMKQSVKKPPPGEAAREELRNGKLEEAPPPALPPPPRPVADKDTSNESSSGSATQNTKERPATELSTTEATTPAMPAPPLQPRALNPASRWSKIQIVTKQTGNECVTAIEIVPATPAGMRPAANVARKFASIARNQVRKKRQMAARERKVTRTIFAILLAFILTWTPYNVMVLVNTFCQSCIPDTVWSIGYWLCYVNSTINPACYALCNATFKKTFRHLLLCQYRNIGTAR
Procedure, shortened: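 Material: M4/GIRK1/GIRK2 stable HEK293 cell line. Medium: pH 7.3 thallium assay buffer. Dosing: single compound concentration, 10 µM final. Schedule: 1 h dye loading, 2 min kinetic read. Measured by: kinetic fluorescence with BTC-AM dye. Read-out: post-addition slope, 15–24 s, of baseline-normalized fluorescence. Benchmarks: carbachol and DMSO controls.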

[8] = inhibitors of larval lipid processing in zebrafish, primary screen, whole organism, PED6 fluorescence, gall bladder and intestine (AID 686;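 active = a full or partial loss of lipid-probe fluorescence in the fish gall bladder, intestine or both, judged by eye; inactive = no fluorescence loss, or compound toxic to the fish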;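 also: larvae 5 to 7 days old with five fish per well; signal comes from phospholipase A2 cleavage of quenched PED6 carried via bile; overnight exposure to compound and PED6 before scoring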); conditions: Zebrafish larvae PED6 lipid processing, fluorescence scoring; screened at 20 µM (by protocol)
Procedure, shortened: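 System: live zebrafish larvae aged 5-7 days, whole organism; measure: graded gall bladder and intestinal fluorescence inhibition per well; incubation: overnight exposure; reagent: ingested quenched lipid PED6 at 100 nM; signal: By-eye fluorescence microscopy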

[9] = loss of swimming-algae plug formation – whole organism, Chlamydomonas reinhardtii, WT vs cilia-less mutant, absorbance, 96-well, primary screen (AID 463189); conditions: Chlamydomonas reinhardtii gravitaxis, OD600 absorbance, 2 days; at 10 µM; stronger effect = higher value;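 also: 0% = wild type cc124 cells in DMSO and 100% = ciliumless bld1 mutant cells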
[10] = measured here: cell density z-score
[11] = measured here: nuclear c-Myc green intensity z-score
[12] = measured here: nuclear pErk red intensity z-score, stronger effect = higher value

Row | Compound | cell count [1] | inhibition [1] | inhibition [2] | nuclei count [2] [%] | z-score [3, 10] | z-score [3, 11] | z-score [3, 12] | inhibition [4] | fluorescence slope [5] | NADPH fluorescence slope [6] | fluorescence slope [7] | outcome [8] | inhibition [9]
1 | C=CCn1c(N)c(C(=O)Nc2ccccc2)c2nc3ccccc3nc21 | 628 | 9.1% (inactive) | -27.4% (inactive) | 121 | 1.06 | -1.1 | -0.334 | 9.07% (inactive) | -0.398 (inactive) | -1.8e-05 (inactive) | 0.00512 (inactive) | active; no signal in intestine only | 59.2% (active)
2 | CCNC(=O)c1cc2c(=O)n3cccc(C)c3nc2n(CCc2ccccc2)c1=N | 643 | 8.2% (inactive) | -7.9% (inactive) | 106 | -0.692 | 0.0237 | -0.676 | 14.7% (inactive) | -0.0428 (inactive) | -1.8e-05 (inactive) | 0.00034 (inactive) | active; no signal in intestine only | 70.9% (active)
3 | CCN(CC)CCN1C(=O)C(=O)/C(=C(/O)c2c(C)[nH]c(C(=O)OC)c2C)C1c1ccc(OC)cc1 (stereo unspecified) | 733 | -1.5% (inactive) | -75.7% (inactive) | 194 | -0.146 | -0.0149 | 0.967 | 0.671% (inactive) | -0.449 (inactive) | -4e-05 (inactive) | 0.00528 (inactive) | inactive | 18.4% (inactive)
4 | C[n+]1cccc(CNC(=O)/C=N/O)c1 | 621 | -2.4% (inactive) | -126% (inactive) | 158 | -2.05 | 3.02 | 0.751 | 6.04% (inactive) | -0.47 (inactive) | -3e-05 (inactive) | 0.00464 (inactive) | inactive | -6.73% (inactive)
5 | O=C(Oc1oc(-c2ccco2)nc1C=Nc1ccccc1)c1ccco1 | 504 | 15% (inactive) | -2% (inactive) | 108 | -2.44 | 1.67 | -0.418 | 22.1% (inactive) | -0.504 (inactive) | -3.8e-05 (inactive) | 0.0053 (inactive) | inactive | 38.4% (inactive)
6 | CC(C)CNC(=O)c1c(N)n(/N=C/c2cccnc2)c2nc3ccccc3nc12 | 412 | -2.8% (inactive) | -18% (inactive) | 105 | 1.93 | -1.56 | -0.113 | 17.7% (inactive) | -0.347 (inactive) | 4.3e-06 (inactive) | 0.00594 (inactive) | inactive | 35.6% (inactive)
7 | Cc1nnc(SCC(=O)N2CCOCC2)c2ccccc12 | 489 | 7.8% (inactive) | -38.5% (inactive) | 135 | 0.531 | 1.47 | 0.934 | 1.63% (inactive) | -0.534 (inactive) | -0.000118 (inactive) | 0.00485 (inactive) | inactive | -5.11% (inactive)
8 | CCOC(=O)c1cnn2c1[nH]c(=O)c1ccccc12 | 560 | -6.1% (inactive) | -143% (inactive) | 165 | 0.0185 | 1.83 | -0.274 | 17.8% (inactive) | -0.378 (inactive) | -4.5e-05 (inactive) | 0.0106 (active) | inactive | 24.1% (inactive)
9 | CCOC(=O)NC1(C(F)(F)F)C(=O)NC(C)=C1C#N (stereo unspecified) | 377 | 3.7% (inactive) | 5.5% (inactive) | 129 | -0.0977 | -0.0162 | 0.321 | 3.42% (inactive) | -0.427 (inactive) | -0.000119 (inactive) | 0.00503 (inactive) | inactive | 23.5% (inactive)
10 | CCCc1cc(Nc2c(C)n(C)n(-c3ccccc3)c2=O)n2c(nc3ccccc32)c1C#N | 336 | -3.4% (inactive) | -170% (inactive) | 134 | -1.08 | 0.689 | -0.99 | -6.59% (inactive) | -0.48 (inactive) | -2.2e-05 (inactive) | 0.00467 (inactive) | inactive | 0.457% (inactive)
11 | Cc1cc2nncn2c(Cc2ccccc2)n1 | 407 | -7.4% (inactive) | -152% (inactive) | 183 | -1.1 | 0.267 | 0.816 | -6.59% (inactive) | -0.428 (inactive) | -0.000108 (inactive) | 0.00485 (inactive) | inactive | -3.56% (inactive)
12 | Clc1ccc(-n2ncc3c(NCc4cccs4)ncnc32)cc1 | 615 | -9.4% (inactive) | -52.5% (inactive) | 125 | 0.539 | 0.108 | 0.0803 | 11.4% (inactive) | -0.385 (inactive) | -2.1e-05 (inactive) | 0.00704 (inactive) | inactive | 42.7% (inactive)
13 | O=C(COc1ccc(Cl)cc1)Nc1ccccc1CO | 590 | -0.5% (inactive) | -9.8% (inactive) | 120 | 1.01 | 0.534 | -0.247 | 5.42% (inactive) | -0.435 (inactive) | -0.000143 (inactive) | 0.00526 (inactive) | inactive | -8.26% (inactive)
14 | Cc1cc(=O)oc(C)c1C(=O)NCCC1=CCCCC1 | 603 | -7.1% (inactive) | -25.9% (inactive) | 114 | -1.14 | 1.4 | 1.29 | 1.63% (inactive) | -0.415 (inactive) | -3.7e-05 (inactive) | 0.00474 (inactive) | inactive | -3.01% (inactive)
15 | Brc1ccc(-c2cnnc(N3CCCC3)n2)cc1 | 399 | -2.1% (inactive) | -57.7% (inactive) | 130 | -1.38 | 0.891 | -0.195 | -0.608% (inactive) | -0.415 (inactive) | -1.2e-05 (inactive) | 0.005 (inactive) | inactive | 42.9% (inactive)
16 | Cc1cc(CC(=O)O)c(C)cc1CC(=O)O | 590 | -9.1% (inactive) | -39.7% (inactive) | 146 | -0.726 | 1.92 | 1.23 | -7.67% (inactive) | -0.445 (inactive) | -0.000138 (inactive) | 0.00496 (inactive) | inactive | -5.83% (inactive)
17 | CS(=O)(=O)c1ccc2nc(NC(NC(=O)c3ccco3)(C(F)(F)F)C(F)(F)F)sc2c1 | 376 | -6.2% (inactive) | 9.6% (inactive) | 162 | -0.876 | 1.31 | 0.831 | 3.42% (inactive) | -0.451 (inactive) | -8.9e-05 (inactive) | 0.00497 (inactive) | inactive | 2.54% (inactive)
18 | COc1ccc2[nH]c(C)c(C(=O)CN3CCOCC3)c2c1 | 640 | 7.2% (inactive) | -85.7% (inactive) | 184 | -1.08 | 1.22 | 0.499 | -1.98% (inactive) | -0.466 (inactive) | -6.6e-05 (inactive) | 0.00952 (inactive) | inactive | 13.2% (inactive)
19 | Cn1ncc(N=Cc2ccccc2O)c1C(=O)N1CCOCC1 | 723 | 6.6% (inactive) | -60.6% (inactive) | 172 | -0.778 | -0.56 | 0.451 | 7.93% (inactive) | -0.486 (inactive) | -9.6e-05 (inactive) | 0.00481 (inactive) | inactive | 32.2% (inactive)
20 | CCCCCCOc1ccc(N2C(=O)CC(N3CCN(C(=O)c4ccco4)CC3)C2=O)cc1 (stereo unspecified) | 632 | 8.2% (inactive) | -105% (inactive) | 150 | 0.106 | -0.155 | -0.8 | 10.1% (inactive) | -0.487 (inactive) | -3.5e-05 (inactive) | 0.00531 (inactive) | inactive | 5.01% (inactive)
21 | CCO/C(C)=N/n1c2nc3ccccc3nc2c2c(=O)n(Cc3ccccc3Cl)c(C)nc21 | 649 | -3.5% (inactive) | -201% (inactive) | 159 | -0.0584 | -0.543 | -0.0329 | 9.37% (inactive) | -0.455 (inactive) | -3.5e-05 (inactive) | 0.00359 (inactive) | inactive | 12.7% (inactive)
22 | C/C(=N\O)c1c(C)c2ccccc2n1C | 553 | -7.3% (inactive) | -33% (inactive) | 155 | 0.633 | -0.875 | 0.794 | 11.9% (inactive) | -0.374 (inactive) | -3.2e-05 (inactive) | 0.00461 (inactive) | inactive | 15.1% (inactive)
23 | CCOC(=O)c1c(C)n(C)c2ccc(O)c(CN3CCCCC3)c12 | 616 | 9.7% (inactive) | -7.7% (inactive) | 92.8 | -0.792 | 0.194 | -0.0734 | -15.1% (inactive) | -0.442 (inactive) | -3.9e-05 (inactive) | 0.00334 (inactive) | inactive | 22.8% (inactive)
24 | C=CCN=C(NC#N)SCCc1ccccc1 | 587 | -16.1% (inactive) | 49.5% (inactive) | 161 | -0.943 | 1.91 | -0.167 | -5.62% (inactive) | -0.498 (inactive) | -6.6e-05 (inactive) | 0.00676 (inactive) | inactive | -0.302% (inactive)
25 | Cc1cc(C)n(CC2CC(=O)N(c3ccc(F)c(Cl)c3)C2=O)n1 (stereo unspecified) | 460 | -0.7% (inactive) | -64.8% (inactive) | 111 | -0.992 | 0.731 | -1.56 | -3.97% (inactive) | -0.314 (inactive) | 1.8e-05 (inactive) | 0.00494 (inactive) | inactive | -11.1% (inactive)
26 | Cn1c(=O)[nH]c(=O)c2c1nc(Br)n2CCSc1ncccn1 | 643 | -7.6% (inactive) | -107% (inactive) | 179 | 0.65 | -0.91 | -0.622 | -2.59% (inactive) | -0.446 (inactive) | -4.5e-05 (inactive) | 0.00519 (inactive) | inactive | 13.2% (inactive)
27 | CCOC(=O)c1ccc(NC(=O)COc2ccccc2OC)cc1 | 668 | -1.6% (inactive) | 26.3% (inactive) | 179 | 1.9 | 0.486 | -1.19 | 33.3% (inactive) | -0.465 (inactive) | -0.000105 (inactive) | 0.00666 (inactive) | inactive | -9.5% (inactive)
